Screens (PubChem)
Apaf1 activ – activators of human Apaf-1 apoptosome | O14727 | Apaf-1 apoptosome caspase-3 activation, DEVD-Rh110 fluorescence; stronger effect = lower value | activity change, negative = activation, % at 20 µM | hit rate 0.31% among 330,000 | AID 489031;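 active = activity change at or below -40% at 20 µM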
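Schedule: 30 min preincubation, 50 min reaction, room temperature / System: biochemical Apaf-1 apoptosome reconstitution / Medium: 20 mM HEPES pH 7.5 with CHAPS, BSA / Evaluation: Caspase-3 cleavage activity downstream of Apaf-1 activation / Detection: Caspase-3-released Rh110 fluorescence, 540 nm emission, 480 nm excitation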
Rh110 act interf – counter-screen for Apaf-1 activators: fluorescence interference | fluorescence interference (activity change), % at 20 µM, hits read low | 980 tested, under 10 active | Rh110 fluorescence interference, quenched caspase reaction, Ex480/Em540 | AID 504616 | shares compounds with Apaf1 activ;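 active = mean activity change at or below -40% when tested at 20 µM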
Apaf-1 act conf2 – confirmation of human Apaf-1 activators; shares compounds with Apaf1 activ; activity change, negative = activation, % at 20 µM; hit rate 5% among 980; AID 504617; reconstituted apoptosome caspase-3 activity, DEVD-Rh110 fluorescence; stronger effect = lower value;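 active = mean activity change at or below -40%, meaning activation of 40% or more, at 20 µM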
Apaf1 act interf – shows fluorescence interference in the Apaf-1 activator assay format; shares compounds with Apaf1 activ; fluorescence interference counterscreen; EC50, µM; 55 tested, under 10 active; AID 588592; call rule not given here
Numbers without * were called inactive; . = no result given. The list is a sample of the results.

SMILES	Apaf1 activ	Rh110 act interf	Apaf-1 act conf2	others
Cc1cc(C)nc(N/N=C/c2ccc(N3CCOCC3)cc2)n1	-68*	9	13
CCNC(=O)Oc1ccc[nH]c1=O	42	.	.
Fc1ccc(NC(=S)Nc2cccc3cnccc23)cc1	95	.	.
CCC(C)Sc1ccc(-c2nc3ccc(C)cn3c2NC2CCCCC2)cc1 (centres undefined)	41	.	.
O=C(NCCCn1ccnc1)c1cc(Cl)cc(Cl)c1	-106*	-38	7
CC(NC(=O)c1ccco1)C(=O)OCc1cccc(C(F)(F)F)c1 (centres undefined)	-50*	0	9
Cn1c(CCN2CCCCC2)nc2cc(NC(=O)COc3ccccc3)ccc21	53	.	.
O=C(NC1CC1)c1ccc(CS(=O)c2ccccc2)o1 (centres undefined)	-97*	3	9
COc1ccc(-c2cc(C(=O)N3CCN(C(c4ccccc4)c4ccccc4)CC3)no2)cc1OC	-159*	-6	10
N#Cc1c2c(c(-n3cnc4ccccc43)n3c1nc1ccccc13)CCC2	45	.	.
COc1ccc2oc(C)c(C(=O)Cn3ccnc3)c2c1	-246*	17	16
Cc1cc(C(=O)OCC(=O)NC(=O)c2cccn2C)c2ccccc2n1	-127*	9	14
C#CCOCCOCCOCCNc1nc(N2CCN(C(=O)[C@H]([C@@H](C)CC)n3cc([C@@H](N)Cc4ccc(O)cc4)nn3)CC2)nc(N2CCN(C(=O)[C@H](Cc3cc4ccccc4[nH]3)n3cc([C@@H](N)CC(C)C)nn3)CC2)n1	63	.	.
COC(CNC(=S)Nc1ccc([N+](=O)[O-])cc1)OC	-58*	8	3
COc1cccc(N2CCN(CC(=O)Nc3ccccc3C(=O)NCCc3ccccc3)CC2)c1	50	.	.
CCOC(=O)C1=C(COC(=O)c2ccc([N+](=O)[O-])s2)NC(=O)NC1C (centres undefined)	46	.	.
CCOC(=O)c1c(NC(=O)c2ccno2)c2cc([N+](=O)[O-])ccc2n1C	-45*	9	5
CC(C)n1ncc2c(C(=O)Nc3ccc(S(N)(=O)=O)cc3)cc(C3CC3)nc21	75	.	.
CCCCCCCCCCCCCCCCn1cc[n+](C)c1	80	.	.
CCOC(=O)N1CCC(Nc2c(-c3ccc(C)c(C)c3)c(=O)c2=O)CC1	-202*	10	12
CCOCCCn1c(SCC(=O)Nc2cc(C(C)(C)C)nn2-c2ccccc2)nc2ccccc2c1=O	40	.	.
CCc1noc(C)c1C(=O)N1CCN(S(=O)(=O)c2c(C)cc(C)cc2C)CC1	57	.	.
O=C(CCN1CCN(C(c2ccccc2)c2ccccc2)CC1)N/N=C/c1ccc(O)cc1O	-236*	8	14
CN1CCN(CC(=O)N2CCn3c4c(c5cc(C6CCCCC6)ccc53)CCCC42)CC1 (centres undefined)	58	.	.
CCN1/C(=C/c2ccc3cc(C)ccc3[n+]2CC)Sc2cc(C)c(C)cc21	64	.	.
SMILES	Apaf1 activ	Rh110 act interf	Apaf-1 act conf2	others
N#CC1=C2SCN(Cc3ccccc3)CN2C(=O)CC1c1cccs1 (centres undefined)	78	.	.
C#CCOCCOCCOCCNc1nc(N2CCN(C(=O)CCCCCCCCCCNC(=O)[C@H](CCCCN)n3cc(C)nn3)CC2)nc(N2CCN(C(=O)CCCCCCCCCCNC(=O)[C@@H]([C@H](C)O)n3cc(C)nn3)CC2)n1	54	.	.
CC(=O)N(C1=C(N2CCOCC2)C(=O)c2ccccc2C1=O)c1ccc(C(=O)O)cc1	59	.	.
CCn1c(=O)c([N+](=O)[O-])c(NC2CCS(=O)(=O)C2)c2ccccc21 (centres undefined)	-162*	12	12
Nc1nc(SCC(=O)Nc2cc(-c3ccccc3)nn2-c2ccccc2)n[nH]1	-41*	8	5
Cc1cc(NC(=O)CCCn2nc([N+](=O)[O-])c(Br)c2C)no1	40	.	.
CCOC(=O)N=Nc1c2ccccc2c2nc3no[nH]c3nc12	88	.	.
CN(C)c1cccc2c1c(NC(=O)Nc1ccccc1)nn2C	82	.	.
CCN(CC)CCOC(=O)c1ccc(NC(=O)CCCN2C(=O)S/C(=C/c3ccc(OC)cc3)C2=S)cc1	44	.	.
O=C(O)CCCNC(=O)C(c1ccccc1)c1ccccc1	-5	.	.
COc1ccc(C(CNC(=O)C2CC(=O)N(Cc3ccccc3)C2)N2CCCC2)cc1 (centres undefined)	61	.	.
Fc1ccc(N2CCN(c3nc(CN4CCOCC4)nc4scc(-c5ccccc5)c34)CC2)cc1	41	.	.
S=C1NCCc2ccc(Cl)cc2C1c1ccccc1Cl (centres undefined)	-514*	1	16
Cc1cc([N+](=O)[O-])c(C)cc1-c1ccc(/C=N/NC(=O)c2cccnc2)o1	55	.	.
COC(=O)Cn1cnc2c(cnn2-c2ccccc2)c1=O	-197*	1	7
C#CCOCCOCCOCCNc1nc(N2CCN(C(=O)[C@H](CCCCN)n3cc([C@@H](N)C(C)CC)nn3)CC2)nc(N2CCN(C(=O)[C@H](Cc3cc4ccccc4[nH]3)n3cc([C@@H](N)C(C)CC)nn3)CC2)n1 (some centres undefined)	53	.	.
O=C(Cc1cc(=O)[nH][nH]1)N/N=C/c1cccc2ccccc12	54	.	.
O=C1c2ccccc2-c2onc3ccc(NCc4ccco4)c1c23	69	.	.
CC(=O)N(/N=C1\Sc2ccccc2C1=O)c1ccccc1C	90	.	.
CN(C)CCCNC(=O)C(=O)NCC1OCCN1S(=O)(=O)c1cccs1 (centres undefined)	64	.	.
COc1ccc([N+](=O)[O-])cc1NC(=O)CCS(=O)(=O)c1ccc(Br)cc1	-111*	-5	-101*	Apaf1 act interf=>100
C=CC[C@@H](Cc1ccc(F)cc1)C(=O)OC[C@H]1CCCN1C(=O)[C@@H](CC=C)CC(=O)N[C@H](CO)Cc1ccccc1	41	.	.
Fc1ccc(C2=NOC(c3nnc(-c4ccccc4)o3)C2)cc1 (centres undefined)	-461*	11	12
CCN(Cc1ccccc1)C(=O)c1c[nH]c2ccc(S(=O)(=O)N(C)CCC#N)cc2c1=O	-55*	4	5
CCC(=O)N(C1=C(NC)C(=O)c2ccccc2C1=O)C(C)C	69	.	.
SMILES	Apaf1 activ	Rh110 act interf	Apaf-1 act conf2	others
NC1=NC[C@H](Cc2ccc(O)cc2)N1CCCCC1CCCCC1	53	.	.
Cc1cc(C)c(S(=O)(=O)/N=C2/C=C(SCC(=O)O)C(=O)c3ccccc32)cc1C	72	.	.
CC(=O)C(C(C)=O)C1(O)C(=O)c2ccccc2C1=O	86	.	.
COc1ccccc1N1CCN(CC(O)COc2cccc3ccccc23)CC1 (centres undefined)	17	.	.
Cc1cc(C)n(CC(C)C(=O)O)n1 (centres undefined)	-165*	0	-104*	Apaf1 act interf=>100
CC1(C)C(C(=O)OCC(Cl)(Cl)Cl)N2C(=O)C(NC(=O)Cc3ccccc3)C2S1=O (centres undefined)	-85*	0	12
COc1ccc2c(-c3ccc(OCCN4CCCCC4)cc3)c(-c3ccccc3OC)sc2c1	60	.	.
CC(OC(=O)c1ccc(-n2cnnn2)cc1)C(=O)Nc1ccccc1F (centres undefined)	-229*	11	13
COc1ccccc1-n1ccnc1SCC(=O)NCc1ccco1	-146*	16	19
COC(=O)C1=C(C)N(Cc2ccccc2)C(=NCc2cc(OC)c(OC)c(OC)c2)N[C@H]1c1ccc(Br)cc1	55	.	.
O=c1cccccc1NCc1ccccc1	45	.	.
CC1=NN(c2ccc(C)c(C)c2)C(=O)/C1=C/c1ccc2c(c1)n(C)c(=O)n2C	94	.	.
CC(/C=N/NC(=O)Cc1cc(=O)[nH][nH]1)=C\c1ccccc1	60	.	.
CC[C@@H](C)[C@@H]1CN([C@@H](C)CN2CCC[C@H]2CN2C(N)=NC[C@@H]2Cc2ccccc2)C(=N)N1CCCC1CCCC1	62	.	.
COc1cccc2c1[C@@H]1CN(CCCCn3c(=O)[nH]c4c(sc5ncc(-c6ccccc6)nc54)c3=O)C[C@@H]1CO2	48	.	.
